Test results: ChEMBL document CHEMBL4052700, “Synthesis and biological evaluation of JL-A7 derivatives as potent ABCB1 inhibitors” (Bioorg Med Chem, 2017); call rule not given here
pIC50: −log10 of the molar value. Counter-ions that a name gives are not always drawn. Each block holds one molecule with its values, some of them ahead of it.

Assays:
Format in all cases: cell-based
K562 = test: Cytotoxicity against human K562 cells after 48 hrs by MTT assay; settings: K562, 48 h
Procedure, shortened: (§1)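 K562 (parental) and K562/A02 (ADM-resistant, ABCB1-overexpressing) cells, 1×10^4/well, grown 24 h. A graded dose of compound in medium was added, then 48 h at 37 °C under 5% CO2. MTT was added for 4 h at 37 °C and absorbance read at 570 nm. IC50 was taken from dose–response curves.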

[1] = target: T1, ATP-dependent translocase ABCB1 (Homo sapiens, UniProt P08183); test: Inhibition of ABCB1 in human K562/A02 cells assessed as potentiation of adriamycin-induced cytotoxicity by measuring reduction in ADR IC50 at 5 uM measured after 48 hrs by MTT assay relative to ADR alone
T1 sequence (P08183 whole entry): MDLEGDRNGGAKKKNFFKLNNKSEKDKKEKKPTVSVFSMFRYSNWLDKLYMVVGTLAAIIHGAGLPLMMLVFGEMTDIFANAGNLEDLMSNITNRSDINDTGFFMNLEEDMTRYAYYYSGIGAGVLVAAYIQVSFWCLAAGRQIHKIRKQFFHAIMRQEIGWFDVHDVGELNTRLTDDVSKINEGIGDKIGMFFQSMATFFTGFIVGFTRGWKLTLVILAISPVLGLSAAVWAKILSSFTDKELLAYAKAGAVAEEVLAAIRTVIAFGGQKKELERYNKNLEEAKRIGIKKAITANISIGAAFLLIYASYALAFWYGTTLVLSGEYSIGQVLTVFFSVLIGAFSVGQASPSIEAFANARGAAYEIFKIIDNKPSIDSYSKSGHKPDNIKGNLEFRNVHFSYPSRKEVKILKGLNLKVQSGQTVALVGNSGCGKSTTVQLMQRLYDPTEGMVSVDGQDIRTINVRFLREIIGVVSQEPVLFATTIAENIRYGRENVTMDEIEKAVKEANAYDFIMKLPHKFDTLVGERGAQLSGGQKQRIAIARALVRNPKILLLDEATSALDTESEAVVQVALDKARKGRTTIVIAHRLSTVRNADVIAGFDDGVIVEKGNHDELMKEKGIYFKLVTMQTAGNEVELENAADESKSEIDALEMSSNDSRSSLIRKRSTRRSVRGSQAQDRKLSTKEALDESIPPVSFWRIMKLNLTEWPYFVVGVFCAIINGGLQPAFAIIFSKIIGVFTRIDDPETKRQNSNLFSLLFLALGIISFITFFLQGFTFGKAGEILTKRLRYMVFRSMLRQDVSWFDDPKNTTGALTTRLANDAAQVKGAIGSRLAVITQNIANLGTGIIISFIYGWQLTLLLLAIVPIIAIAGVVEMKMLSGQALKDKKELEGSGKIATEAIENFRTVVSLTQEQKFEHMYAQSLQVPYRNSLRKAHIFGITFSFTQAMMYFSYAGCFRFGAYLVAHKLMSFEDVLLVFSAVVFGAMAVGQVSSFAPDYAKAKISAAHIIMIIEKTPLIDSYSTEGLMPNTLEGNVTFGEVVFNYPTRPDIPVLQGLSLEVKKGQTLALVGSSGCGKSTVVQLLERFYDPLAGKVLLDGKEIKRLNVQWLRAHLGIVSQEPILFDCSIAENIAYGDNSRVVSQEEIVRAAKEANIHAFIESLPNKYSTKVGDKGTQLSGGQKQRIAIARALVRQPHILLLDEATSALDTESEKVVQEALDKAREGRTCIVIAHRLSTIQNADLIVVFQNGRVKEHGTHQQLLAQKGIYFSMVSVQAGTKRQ
Procedure, shortened: (§2)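 K562/A02 cells in RPMI 1640 with 10% FBS, 1×10^4/well, grown 24 h. Graded ADM was given with the modulator (0.025–5.0 µM), 48 h at 37 °C, 5% CO2. MTT 4 h, A570. ADM IC50 came from dose–response curves. RF = ADM IC50 without modulator / IC50 with modulator. Triplicates, three independent runs, mean ± SD.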

K562/A02 = test: Cytotoxicity against human K562/A02 cells after 48 hrs by MTT assay; settings: K562/A02, 48 h; procedure, shortened: as §1
[2] = target: T1, ATP-dependent translocase ABCB1; test: Inhibition of ABCB1 in human K562/A02 cells assessed as potentiation of adriamycin-induced cytotoxicity by measuring ADR IC50 treated for 48 hrs followed by compound washout measured after 24 hrs by MTT assay relative to ADR alone
Procedure, shortened: (§3)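 Duration of reversal in K562/A02 cells. After modulator exposure, cells were tested without washout or after modulator removal followed by 0, 6, 12 or 24 h in drug-free medium. ADM IC50 was then found by MTT. RF = IC50 without modulator / IC50 with modulator. Two to three experiments, mean ± SD.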

[3] = target: T1, ATP-dependent translocase ABCB1; test: Inhibition of ABCB1 in human K562/A02 cells assessed as potentiation of adriamycin-induced cytotoxicity by measuring reduction in ADR IC50 measured after 48 hrs by MTT assay relative to ADR alone; procedure, shortened: as §2
[4] = target: T1, ATP-dependent translocase ABCB1; test: Inhibition of ABCB1 in human K562/A02 cells assessed as potentiation of adriamycin-induced cytotoxicity by measuring ADR IC50 treated for 48 hrs followed by compound washout measured after 6 hrs by MTT assay relative to ADR alone; procedure, shortened: as §3
[5] = target: T1, ATP-dependent translocase ABCB1; test: Inhibition of ABCB1 in human K562/A02 cells assessed as potentiation of adriamycin-induced cytotoxicity by measuring ADR IC50 treated for 48 hrs followed by compound washout measured after 12 hrs by MTT assay relative to ADR alone; procedure, shortened: as §3
[6] = target: T1, ATP-dependent translocase ABCB1; test: Inhibition of ABCB1 in human K562/A02 cells assessed as potentiation of adriamycin-induced cytotoxicity by measuring ADR IC50 treated for 48 hrs followed by compound washout measured immediately by MTT assay relative to ADR alone; procedure, shortened: as §3
[7] = target: T1, ATP-dependent translocase ABCB1; test: Inhibition of ABCB1 in human K562/A02 cells assessed as rhodamine123 efflux after 90 mins by flow cytometric analysis (reference value: 0.0231 +/- 0.0058 /s); settings: 1.5 h
[8] = target: T1, ATP-dependent translocase ABCB1; test: Inhibition of ABCB1 in human K562/A02 cells assessed as potentiation of adriamycin-induced cytotoxicity by measuring reduction in ADR IC50 at 5 uM measured after 48 hrs by MTT assay relative to tariquidar
[9] = target: T1, ATP-dependent translocase ABCB1; test: Inhibition of ABCB1 in human K562/A02 cells assessed as potentiation of adriamycin-induced cytotoxicity by measuring reduction in ADR IC50 at 1 uM measured after 48 hrs by MTT assay relative to ADR alone; procedure, shortened: as §2
[10] = target: T1, ATP-dependent translocase ABCB1; test: Inhibition of ABCB1 in human K562/A02 cells assessed as potentiation of adriamycin-induced cytotoxicity by measuring reduction in ADR IC50 at 2.5 uM measured after 48 hrs by MTT assay relative to ADR alone; procedure, shortened: as §2
[11] = target: T1, ATP-dependent translocase ABCB1; test: Inhibition of ABCB1 in human K562/A02 cells assessed as potentiation of adriamycin-induced cytotoxicity measured after 48 hrs by MTT assay; procedure, shortened: as §2
[12] = target: T1, ATP-dependent translocase ABCB1; test: Inhibition of ABCB1 in human K562/A02 cells assessed as increase in doxorubicin accumulation after 90 mins by rhodamine123 staining based flow cytometric analysis; settings: 1.5 h
[13] = target: T1, ATP-dependent translocase ABCB1; test: Inhibition of ABCB1 in human K562/A02 cells assessed as increase in adriamycin accumulation at 0.5 to 2.5 uM pretreated for 60 mins followed by ADR addition after 90 mins by fluorescence spectrophotometric method; settings: 1.5 h
Procedure, shortened: (§4)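 ADM was then added at 20 µM for 90 min. Cells were washed three times with PBS at 4 °C. Retained intracellular ADM mean fluorescence intensity was read by fluorescence spectrophotometer. Three independent experiments, mean ± SD.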

[14] = target: T1, ATP-dependent translocase ABCB1; test: Inhibition of ABCB1 in human K562/A02 cells assessed as potentiation of adriamycin-induced cytotoxicity by measuring reduction in ADR IC50 at 5 uM measured after 48 hrs by MTT assay relative to verapamil
[15] = target: T1, ATP-dependent translocase ABCB1; test: Inhibition of ABCB1 in human K562/A02 cells assessed as potentiation of adriamycin-induced cytotoxicity by measuring reduction in ADR IC50 at 5 uM measured after 48 hrs by MTT assay relative to JL-A7
[16] = target: T1, ATP-dependent translocase ABCB1; test: Inhibition of ABCB1 in human K562/A02 cells assessed as increase in adriamycin accumulation pretreated for 60 mins followed by ADR addition after 90 mins by fluorescence spectrophotometric method; settings: 1.5 h; procedure, shortened: as §4
[17] = target: T1, ATP-dependent translocase ABCB1; test: Inhibition of ABCB1 in human K562/A02 cells assessed as potentiation of adriamycin-induced cytotoxicity by measuring reduction in ADR IC50 at 0.1 uM measured after 48 hrs by MTT assay relative to ADR alone; procedure, shortened: as §2
[18] = target: T1, ATP-dependent translocase ABCB1; test: Inhibition of ABCB1 in human K562/A02 cells assessed as potentiation of adriamycin-induced cytotoxicity by measuring reduction in ADR IC50 at 0.5 uM measured after 48 hrs by MTT assay relative to ADR alone; procedure, shortened: as §2
[19] = target: T1, ATP-dependent translocase ABCB1; test: Inhibition of ABCB1 in human K562/A02 cells assessed as potentiation of adriamycin-induced cytotoxicity by measuring reduction in ADR IC50 at 0.025 uM measured after 48 hrs by MTT assay relative to ADR alone; procedure, shortened: as §2
[20] = target: T1, ATP-dependent translocase ABCB1; test: Inhibition of ABCB1 in human K562/A02 cells assessed as potentiation of adriamycin-induced cytotoxicity by measuring reduction in ADR IC50 at 0.05 uM measured after 48 hrs by MTT assay relative to ADR alone; procedure, shortened: as §2
[21] = target: T1, ATP-dependent translocase ABCB1; test: Inhibition of ABCB1 in human K562/A02 cells assessed as potentiation of adriamycin-induced cytotoxicity by measuring reduction in ADR IC50 at 0.25 uM measured after 48 hrs by MTT assay relative to ADR alone; procedure, shortened: as §2
[22] = target: T1, ATP-dependent translocase ABCB1; test: Potency index, ratio of compound effect to verapamil effect for inhibition of ABCB1 in human K562/A02 cells assessed as increase in adriamycin accumulation at 5 uM; procedure, shortened: as §4

SMILES: COc1cc2c(cc1OC)CN(CCn1cc(COc3ccccc3C(=O)Nc3ccc(C)cc3)nn1)CC2
pIC50 (K562): < 4.00
fold change (FC) [1]: 12.6
pIC50 (K562/A02): < 4.00

SMILES: COc1cccc(NC(=O)c2ccccc2OCc2cn(CCN3CCc4cc(OC)c(OC)cc4C3)nn2)c1
pIC50 (K562): < 4.00
fold change (FC) [1]: 5.6 to 11.1
pIC50 (K562/A02): < 4.00

SMILES: COc1ccc(NC(=O)c2ccccc2OCc2cn(CCN3CCc4cc(OC)c(OC)cc4C3)nn2)cc1OC
pIC50 (K562): < 4.00
fold change (FC) [1]: 12.4
pIC50 (K562/A02): < 4.00

SMILES: COc1cc2c(cc1OC)CN(CCn1cc(COc3ccccc3C(=O)Nc3ccc(OC(F)(F)F)cc3)nn1)CC2
pIC50 (K562): < 4.00
fold change (FC) [1]: 21.4
pIC50 (K562/A02): < 4.00

SMILES: COc1cc2c(cc1OC)CN(CCn1cc(COc3ccccc3C(=O)Nc3cccc([N+](=O)[O-])c3)nn1)CC2
pIC50 (K562): < 4.00
fold change (FC) [1]: 3.5
pIC50 (K562/A02): < 4.00

SMILES: COc1ccc(NC(=O)c2ccccc2OCc2cn(CCN3CCc4cc(OC)c(OC)cc4C3)nn2)cc1
pIC50 (K562): 4.10
fold change (FC) [1]: 11.6
pIC50 (K562/A02): < 4.00

SMILES: COc1cc2c(cc1OC)CN(CCn1cc(COc3ccccc3NC(=O)c3ccc(C(C)(C)C)cc3)nn1)CC2
pIC50 (K562): < 4.00
fold change (FC) [1]: 28.2
pIC50 (K562/A02): < 4.00

SMILES: COc1cc2c(cc1OC)CN(CCn1cc(COc3ccccc3C(=O)Nc3ccccc3[N+](=O)[O-])nn1)CC2
pIC50 (K562): < 4.00
fold change (FC) [1]: 3.6
pIC50 (K562/A02): < 4.00

SMILES: COc1cc2c(cc1OC)CN(CCn1cc(COc3ccccc3C(=O)Nc3cccc(C)c3)nn1)CC2
pIC50 (K562): < 4.00
fold change (FC) [1]: 8
pIC50 (K562/A02): < 4.00

SMILES: COc1cc2c(cc1OC)CN(CCn1cc(COc3ccccc3C(=O)Nc3ccccc3)nn1)CC2
pIC50 (K562): < 4.00
fold change (FC) [1]: 3.8
pIC50 (K562/A02): < 4.00

SMILES: COc1cc2c(cc1OC)CN(CCn1cc(COc3ccccc3C(=O)Nc3cc(OC)c(OC)c(OC)c3)nn1)CC2
pIC50 (K562): < 4.00
fold change (FC) [1]: 3
pIC50 (K562/A02): < 4.00

SMILES: COc1cc2c(cc1OC)CN(CCc1ccc(NC(=O)c3cc(OC)c(OC)cc3NC(=O)c3cnc4ccccc4c3)cc1)CC2
fold change (FC) [2]: 3.55
pIC50 (K562): 4.50
fold change (FC) [3]: 31.98
fold change (FC) [4]: 10.37
fold change (FC) [1]: 49.1
fold change (FC) [5]: 6.1
fold change (FC) [6]: 16.86
pIC50 (K562/A02): 4.57

SMILES: COc1cccc2c1C(=O)c1c(O)c3c(c(O)c1C2=O)C[C@@](O)(C(=O)CO)C[C@@H]3O[C@H]1C[C@H](N)[C@H](O)[C@H](C)O1 [DOXORUBICIN HYDROCHLORIDE]
pIC50 (K562): 5.37
fold change (FC) [1]: 1
pIC50 (K562/A02): 4.01

SMILES: COc1cc2c(cc1OC)CN(CCn1cc(COc3ccccc3C(=O)Nc3cccc(Cl)c3)nn1)CC2
pIC50 (K562): 4.06
fold change (FC) [1]: 4.3
pIC50 (K562/A02): < 4.00

K [7]: 0.0067 s⁻¹
inhibition (INH) [12]: Dose-dependent effect
inhibition (INH) [13]: Active
inhibition (INH) [16]: Dose-dependent effect
Ratio [22]: 1.4
SMILES: COc1cc2c(cc1OC)CN(CCn1cc(COc3ccccc3C(=O)Nc3ccc(C(C)(C)C)cc3)nn1)CC2
fold change (FC) [2]: 2.96
pIC50 (K562): < 4.00
fold change (FC) [3]: 40.34
fold change (FC) [8]: <= 31.4
fold change (FC) [9]: 7.5
fold change (FC) [4]: 8.16
fold change (FC) [1]: 33.5
fold change (FC) [10]: 13.5
inhibition (INH) [11]: Dose-dependent effect
fold change (FC) [14]: <= 31.4
fold change (FC) [15]: <= 31.4
fold change (FC) [17]: 1.6
fold change (FC) [5]: 4.93
fold change (FC) [6]: 11.83
pIC50 (K562/A02): < 4.00
fold change (FC) [18]: 3.9
fold change (FC) [19]: 1.4
fold change (FC) [20]: 1.4
fold change (FC) [21]: 2.4

SMILES: CCCCc1ccc(NC(=O)c2ccccc2OCc2cn(CCN3CCc4cc(OC)c(OC)cc4C3)nn2)cc1
pIC50 (K562): < 4.00
fold change (FC) [1]: 15.5
pIC50 (K562/A02): < 4.00

SMILES: COc1cc2c(cc1OC)CN(CCn1cc(COc3ccccc3C(=O)Nc3ccc(F)cc3)nn1)CC2
pIC50 (K562): < 4.00
fold change (FC) [1]: 11.7
pIC50 (K562/A02): < 4.00

inhibition (INH) [12]: Dose-dependent effect
inhibition (INH) [13]: Active
SMILES: COc1ccc(CCN(C)CCCC(C#N)(c2ccc(OC)c(OC)c2)C(C)C)cc1OC (stereo not drawn)

SMILES: COc1cc2c(cc1OC)CN(CCn1cc(COc3ccccc3C(=O)Nc3ccc([N+](=O)[O-])cc3)nn1)CC2
pIC50 (K562): < 4.00
fold change (FC) [1]: 4.6
pIC50 (K562/A02): < 4.00

SMILES: COc1cc2c(cc1OC)CN(CCn1cc(COc3ccccc3C(=O)Nc3ccc(Cl)cc3)nn1)CC2
pIC50 (K562): < 4.00
fold change (FC) [1]: 14
pIC50 (K562/A02): < 4.00

SMILES: COc1cc2c(cc1OC)CN(CCn1cc(COc3ccccc3C(=O)Nc3ccccc3C)nn1)CC2
pIC50 (K562): < 4.00
fold change (FC) [1]: 4.4
pIC50 (K562/A02): < 4.00
